{
  "source": "ChEMBL document CHEMBL1212759",
  "about": "“Antifungal activity of colistin against mucorales species in vitro and in a murine model of Rhizopus oryzae pulmonary infection” (Antimicrob Agents Chemother, 2010)",
  "key": {"Mucor circinelloides [1]": {"test_system": "Mucor circinelloides", "test": "Antimicrobial activity against Mucor circinelloides isolate 4818 after 24 hrs in yeast nitrogen base complete medium by broth microdilution method", "assay_type": "functional, organism-based", "method_in_brief": "(§1)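 Broth microdilution in YNB complete medium with colistin at 128 to 0.12 μg/ml. Freshly collected spores were inoculated at 0.5 × 10^4 to 4 × 10^4 cells/ml and incubated 24 h at 37°C. MIC was read visually as the lowest concentration with complete (100%) growth inhibition.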"}, "Rhizopus microsporus": {"test_system": "Rhizopus microsporus", "test": "Antimicrobial activity against Rhizopus microsporus isolate 6164 after 24 hrs in RMPI 1640 medium by broth microdilution method", "assay_type": "functional", "method_in_brief": "(§2)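 Colistin was serially diluted from 64 to 0.06 μg/ml in RPMI 1640 with glucamine and without bicarbonate. Fresh spores from 48–72 h YAG plates were added at 0.5 × 10^4 to 4 × 10^4 cells/ml. Plates were incubated 24 h at 37°C. MIC was read visually as the lowest concentration giving 100% growth inhibition.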"}, "Rhizopus arrhizus [2]": {"test_system": "Rhizopus arrhizus", "test": "Antimicrobial activity against Rhizopus oryzae assessed as reduction in hyphal viability at 8 ug/ml after 24 hrs by XTT assay", "assay_type": "functional, organism-based", "method_in_brief": "(§3)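 R. oryzae mycelia were shaken at 37°C in RPMI 1640 with colistin, amphotericin B or both; drug-free RPMI served as control. At 0, 2, 6 and 24 h, pellets received XTT (1 mg) plus menadione (0.17 mg) in 1 ml PBS for 1 h at 37°C, then OD405 was read. Viability is drug OD405 divided by control OD405; at least three experiments.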"}, "Rhizopus [3]": {"test_system": "Rhizopus", "test": "Antimicrobial activity against Rhizopus sp. isolate 4523 after 24 hrs in yeast nitrogen base complete medium by broth microdilution method", "assay_type": "functional, organism-based", "method_in_brief": "(§4)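 Microdilution was done in yeast nitrogen base complete medium, with colistin serially diluted 128 to 0.12 μg/ml. Spores were harvested from YAG plates (48–72 h, 37°C), washed, filtered and counted, then added at 0.5 × 10^4 to 4 × 10^4 cells/ml. After 24 h at 37°C, MIC was taken visually as the lowest concentration with complete growth inhibition.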"}, "Rhizopus homothallicus [4]": {"test_system": "Rhizopus homothallicus", "test": "Antimicrobial activity against Rhizopus homothallicus isolate 6360 after 24 hrs in yeast nitrogen base complete medium by broth microdilution method", "assay_type": "functional", "method_in_brief": "as §1"}, "Rhizopus arrhizus [5]": {"test_system": "Rhizopus arrhizus", "test": "Antimicrobial activity against Rhizopus oryzae isolate 6093 after 24 hrs in yeast nitrogen base complete medium by broth microdilution method", "assay_type": "functional, organism-based", "method_in_brief": "as §4"}, "Rhizopus arrhizus [6]": {"test_system": "Rhizopus arrhizus", "test": "Antimicrobial activity against Rhizopus oryzae assessed as reduction in hyphal viability at 8 ug/ml up to 6 hrs by XTT assay", "assay_type": "functional, organism-based", "method_in_brief": "as §3"}, "Mucor circinelloides [7]": {"test_system": "Mucor circinelloides", "test": "Antimicrobial activity against Mucor circinelloides isolate 5904 after 24 hrs in RMPI 1640 medium by broth microdilution method", "assay_type": "functional, organism-based", "method_in_brief": "as §2"}, "[8]": {"test_system": "Cunninghamella bertholletiae", "test": "Antimicrobial activity against Cunninghamella bertholletiae isolate 6694 after 24 hrs in RMPI 1640 medium by broth microdilution method", "assay_type": "functional, organism-based", "method_in_brief": "as §2"}, "[9]": {"test_system": "Cunninghamella bertholletiae", "test": "Antimicrobial activity against Cunninghamella bertholletiae isolate 5633 after 24 hrs in RMPI 1640 medium by broth microdilution method", "assay_type": "functional, organism-based", "method_in_brief": "as §2"}, "Rhizopus [10]": {"test_system": "Rhizopus", "test": "Antimicrobial activity against […] isolate 6254 after 24 hrs in RMPI 1640 medium by broth microdilution method", "assay_type": "functional, organism-based", "method_in_brief": "as §2"}, "[11]": {"test_system": "Cunninghamella bertholletiae", "test": "Antimicrobial activity against Cunninghamella bertholletiae isolate 5633 after 24 hrs in yeast nitrogen base complete medium by broth microdilution method", "assay_type": "functional, organism-based", "method_in_brief": "as §1"}, "Rhizopus arrhizus [12]": {"test_system": "Rhizopus arrhizus", "test": "Antimicrobial activity against Rhizopus oryzae assessed as vacuolar and plasma membrane damage at 32 ug/ml by FM4-64 staining", "assay_type": "functional, organism-based", "method_in_brief": "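Germlings at 5 × 10^6/ml were loaded with 5 μM FM4-64 in RPMI 1640 for 30 min at 30°C in the dark. After washing in PBS, they were exposed to colistin at the MIC and MFC, or drug-free RPMI, for 60 min at 37°C. Membranes were viewed by fluorescence microscopy with a rhodamine filter.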"}, "Rhizopus arrhizus [13]": {"test_system": "Rhizopus arrhizus", "test": "Fungicidal activity against Rhizopus oryzae 5799 after 6 hrs by DiBAC staining", "assay_type": "functional, organism-based", "method_in_brief": "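Spores were grown to mycelia in RPMI 1640 plus 0.15% Junlon, shaken 18 h at 37°C. Mycelia were pelleted and exposed 6 h at 37°C with shaking to colistin (two levels), amphotericin B 2 μg/ml, or drug-free medium. They were washed in MOPS pH 7, stained with DiBAC 2 μg/ml for 1 h in the dark at ambient temperature, and imaged by fluorescence microscopy with an FITC filter.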"}, "[14]": {"test_system": "Cunninghamella bertholletiae", "test": "Antimicrobial activity against Cunninghamella bertholletiae isolate 6733 after 24 hrs in yeast nitrogen base complete medium by broth microdilution method", "assay_type": "functional, organism-based", "method_in_brief": "as §1"}, "Mucor circinelloides [15]": {"test_system": "Mucor circinelloides", "test": "Antimicrobial activity against Mucor circinelloides isolate 4480 after 24 hrs in RMPI 1640 medium by broth microdilution method", "assay_type": "functional, organism-based", "method_in_brief": "as §2"}, "Rhizopus homothallicus [16]": {"test_system": "Rhizopus homothallicus", "test": "Antimicrobial activity against Rhizopus homothallicus isolate 5790 after 24 hrs in RMPI 1640 medium by broth microdilution method", "assay_type": "functional", "method_in_brief": "as §2"}, "Mucor circinelloides [17]": {"test_system": "Mucor circinelloides", "test": "Ratio of MFC to MIC for Mucor circinelloides isolate 4480 after 24 hrs in RMPI 1640 medium by broth microdilution method", "assay_type": "functional, organism-based", "method_in_brief": "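RPMI 1640 microdilution with colistin at 64 to 0.06 μg/ml and spores at 0.5 × 10^4 to 4 × 10^4 cells/ml, incubated 24 h at 37°C. MIC was read visually as 100% inhibition. For MFC, 20 μl from clear wells and from the last growth well were subcultured onto YAG. MFC was the lowest concentration giving fewer than three colonies at 24 h (≥99.9% killing). The line reports the MFC/MIC ratio.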"}, "Rhizopus arrhizus [18]": {"test_system": "Rhizopus arrhizus", "test": "Antimicrobial activity against Rhizopus oryzae assessed as plasma membrane disruption-related ATP release at 32 ug/ml after 5 mins by Cell Titer-Glo luminescent assay", "assay_type": "functional, organism-based", "method_in_brief": "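Spores at 10^7 cells/ml in RPMI 1640 were germinated about 6 h at 37°C. Germlings were resuspended in RPMI with colistin at 8 or 32 μg/ml, or drug-free, and shaken at 37°C. Supernatants taken at 5, 30, 60 and 90 min were assayed for released ATP by CellTiter-Glo luminescence.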"}, "Rhizopus arrhizus [19]": {"test_system": "Rhizopus arrhizus", "test": "Antimicrobial activity against Rhizopus oryzae isolate 4549 after 24 hrs in RMPI 1640 medium by broth microdilution method", "assay_type": "functional, organism-based", "method_in_brief": "as §2"}, "Rhizopus arrhizus [20]": {"test_system": "Rhizopus arrhizus", "test": "Antimicrobial activity against Rhizopus oryzae isolate 6725 after 24 hrs in RMPI 1640 medium by broth microdilution method", "assay_type": "functional, organism-based", "method_in_brief": "(§5)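 Broth microdilution in RPMI 1640 with […], without bicarbonate. Colistin was serially diluted 64 to 0.06 μg/ml. Spores came from YAG plates grown 48–72 h at 37°C, were filtered and counted, and were inoculated at 0.5 × 10^4 to 4 × 10^4 cells/ml. Plates were incubated 24 h at 37°C. MIC was read visually as the lowest concentration giving 100% growth inhibition.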"}, "Rhizopus arrhizus [21]": {"test_system": "Rhizopus arrhizus", "test": "Antimicrobial activity against Rhizopus oryzae isolate 6093 after 24 hrs in RMPI 1640 medium by broth microdilution method", "assay_type": "functional, organism-based", "method_in_brief": "as §5"}},
  "note": "The source made the active and inactive calls. No cut-off for these calls is given here.",
  "data": [
    {"sequence": "COLISTIN", "values": [
      {"measurement": "MFC", "setting": "Mucor circinelloides [1]", "value": "> 128", "unit": "µg/mL"},
      {"measurement": "MIC", "setting": "Mucor circinelloides [1]", "value": 128, "unit": "µg/mL"},
      {"measurement": "MFC", "setting": "Rhizopus microsporus", "value": 64, "unit": "µg/mL"},
      {"measurement": "MIC", "setting": "Rhizopus microsporus", "value": 32, "unit": "µg/mL"},
      {"measurement": "inhibition", "setting": "Rhizopus arrhizus [2]", "value": "inactive"},
      {"measurement": "MFC", "setting": "Rhizopus [3]", "value": "> 128", "unit": "µg/mL"},
      {"measurement": "MIC", "setting": "Rhizopus [3]", "value": 128, "unit": "µg/mL"},
      {"measurement": "MFC", "setting": "Rhizopus homothallicus [4]", "value": "> 128", "unit": "µg/mL"},
      {"measurement": "MIC", "setting": "Rhizopus homothallicus [4]", "value": 128, "unit": "µg/mL"},
      {"measurement": "MFC", "setting": "Rhizopus arrhizus [5]", "value": "> 128", "unit": "µg/mL"},
      {"measurement": "MIC", "setting": "Rhizopus arrhizus [5]", "value": 128, "unit": "µg/mL"},
      {"measurement": "inhibition", "setting": "Rhizopus arrhizus [6]", "value": 45, "unit": "%"},
      {"measurement": "MFC", "setting": "Mucor circinelloides [7]", "value": 64, "unit": "µg/mL"},
      {"measurement": "MIC", "setting": "Mucor circinelloides [7]", "value": 16, "unit": "µg/mL"},
      {"measurement": "MFC", "setting": "[8]", "value": 64, "unit": "µg/mL"},
      {"measurement": "MIC", "setting": "[8]", "value": 16, "unit": "µg/mL"},
      {"measurement": "MFC", "setting": "[9]", "value": 64, "unit": "µg/mL"},
      {"measurement": "MIC", "setting": "[9]", "value": 16, "unit": "µg/mL"},
      {"measurement": "MFC", "setting": "Rhizopus [10]", "value": 32, "unit": "µg/mL"},
      {"measurement": "MIC", "setting": "Rhizopus [10]", "value": 16, "unit": "µg/mL"},
      {"measurement": "MFC", "setting": "[11]", "value": "> 128", "unit": "µg/mL"},
      {"measurement": "MIC", "setting": "[11]", "value": 128, "unit": "µg/mL"},
      {"measurement": "Activity", "setting": "Rhizopus arrhizus [12]", "value": "Active"},
      {"measurement": "Activity", "setting": "Rhizopus arrhizus [13]", "value": "Dose-dependent effect"},
      {"measurement": "MFC", "setting": "[14]", "value": "> 128", "unit": "µg/mL"},
      {"measurement": "MIC", "setting": "[14]", "value": 128, "unit": "µg/mL"},
      {"measurement": "MFC", "setting": "Mucor circinelloides [15]", "value": 32, "unit": "µg/mL"},
      {"measurement": "MIC", "setting": "Mucor circinelloides [15]", "value": 16, "unit": "µg/mL"},
      {"measurement": "MFC", "setting": "Rhizopus homothallicus [16]", "value": 64, "unit": "µg/mL"},
      {"measurement": "MIC", "setting": "Rhizopus homothallicus [16]", "value": 16, "unit": "µg/mL"},
      {"measurement": "Ratio", "setting": "Mucor circinelloides [17]", "value": 2},
      {"measurement": "Activity", "setting": "Rhizopus arrhizus [18]", "value": "Active"},
      {"measurement": "MFC", "setting": "Rhizopus arrhizus [19]", "value": 64, "unit": "µg/mL"},
      {"measurement": "MIC", "setting": "Rhizopus arrhizus [19]", "value": 32, "unit": "µg/mL"},
      {"measurement": "MFC", "setting": "Rhizopus arrhizus [20]", "value": 32, "unit": "µg/mL"},
      {"measurement": "MIC", "setting": "Rhizopus arrhizus [20]", "value": 16, "unit": "µg/mL"},
      {"measurement": "MFC", "setting": "Rhizopus arrhizus [21]", "value": 32, "unit": "µg/mL"},
      {"measurement": "MIC", "setting": "Rhizopus arrhizus [21]", "value": 16, "unit": "µg/mL"}
    ]}
  ]
}
